Results taken from ChEMBL document CHEMBL4616704, “Discovery of an Atropisomeric PI3Kβ Selective Inhibitor through Optimization of the Hinge Binding Motif” (ACS Med Chem Lett, 2020).

How the values were obtained:
[1] = Dissociation constant, acidic pKa of compound; assay type: physicochemical
[2] = biological target: T1, Phosphatidylinositol 4,5-bisphosphate 3-kinase catalytic subunit beta isoform (Homo sapiens, UniProt P42338); assay: Inhibition of PI3Kbeta in PTEN-deficient human LNCaP C4-2 cells assessed as reduction in AKT phosphorylation at Ser473 residue after 2 hrs by mesoscale assay; assay type: cell-based
Method in brief: (§1)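 Cellular readout: pAKT1 Ser473 normalized to total AKT1, expressed as units pAKT1 Ser473 per nanogram total AKT1; cells treated under serum-free conditions.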

[3] = biological target: T1, Phosphatidylinositol 4,5-bisphosphate 3-kinase catalytic subunit beta isoform; assay: Inhibition of PI3Kbeta in PTEN-deficient human LNCAP cells assessed as reduction in AKT phosphorylation at Ser473 residue after 2 hrs by mesoscale assay; assay type: cell-based; method in brief: as §1
[4] = Protein binding in Sprague-Dawley rat plasma at 1 mg/kg administered as iv infusion for 30 mins and measured after 24 hrs by ESI-LC/MS/MS analysis; assay type: ADME, organism-based; settings: read-out: PPB (converted)
[5] = Volume of distribution at steady state in Sprague-Dawley rat at 1 mg/kg administered as iv infusion for 30 mins and measured after 24 hrs by ESI-LC/MS/MS analysis; assay type: ADME, organism-based; settings: in vivo, read-out: Vdss
[6] = MRT in Beagle dog at 1 mg/kg administered as iv infusion for 30 mins and measured after 24 hrs by ESI-LC/MS/MS analysis; assay type: ADME, organism-based, Canis lupus familiaris; settings: in vivo
[7] = Clearance in cynomolgus monkey at 1 mg/kg administered as iv infusion for 30 mins and measured after 24 hrs by ESI-LC/MS/MS analysis; assay type: ADME, organism-based, Macaca fascicularis; settings: in vivo
[8] = Terminal half life in cynomolgus monkey at 1 mg/kg administered as iv infusion for 30 mins and measured after 24 hrs by ESI-LC/MS/MS analysis; assay type: ADME, organism-based, Macaca fascicularis; settings: in vivo, read-out: beta t1/2 (converted)
[9] = MRT in rhesus monkey at 1 mg/kg administered as iv infusion for 30 mins and measured after 24 hrs by ESI-LC/MS/MS analysis; assay type: ADME, organism-based, Macaca mulatta; settings: in vivo
[10] = Ocular toxicity in Beagle dog assessed as irreversible damage by measuring decrease response in visual stimuli at 10 to 40 mg/kg/day administered for 7 days and measured from day 4 to day 7; assay type: organism-based, Canis lupus familiaris; settings: in vivo, 168 h
[11] = Ocular toxicity in Beagle dog assessed as irreversible damage by measuring ocular discharge at 10 to 40 mg/kg/day administered for 7 days and measured from day 4 to day 7; assay type: organism-based, Canis lupus familiaris; settings: in vivo, 168 h

T1 sequence (P42338 whole entry, canonical isoform): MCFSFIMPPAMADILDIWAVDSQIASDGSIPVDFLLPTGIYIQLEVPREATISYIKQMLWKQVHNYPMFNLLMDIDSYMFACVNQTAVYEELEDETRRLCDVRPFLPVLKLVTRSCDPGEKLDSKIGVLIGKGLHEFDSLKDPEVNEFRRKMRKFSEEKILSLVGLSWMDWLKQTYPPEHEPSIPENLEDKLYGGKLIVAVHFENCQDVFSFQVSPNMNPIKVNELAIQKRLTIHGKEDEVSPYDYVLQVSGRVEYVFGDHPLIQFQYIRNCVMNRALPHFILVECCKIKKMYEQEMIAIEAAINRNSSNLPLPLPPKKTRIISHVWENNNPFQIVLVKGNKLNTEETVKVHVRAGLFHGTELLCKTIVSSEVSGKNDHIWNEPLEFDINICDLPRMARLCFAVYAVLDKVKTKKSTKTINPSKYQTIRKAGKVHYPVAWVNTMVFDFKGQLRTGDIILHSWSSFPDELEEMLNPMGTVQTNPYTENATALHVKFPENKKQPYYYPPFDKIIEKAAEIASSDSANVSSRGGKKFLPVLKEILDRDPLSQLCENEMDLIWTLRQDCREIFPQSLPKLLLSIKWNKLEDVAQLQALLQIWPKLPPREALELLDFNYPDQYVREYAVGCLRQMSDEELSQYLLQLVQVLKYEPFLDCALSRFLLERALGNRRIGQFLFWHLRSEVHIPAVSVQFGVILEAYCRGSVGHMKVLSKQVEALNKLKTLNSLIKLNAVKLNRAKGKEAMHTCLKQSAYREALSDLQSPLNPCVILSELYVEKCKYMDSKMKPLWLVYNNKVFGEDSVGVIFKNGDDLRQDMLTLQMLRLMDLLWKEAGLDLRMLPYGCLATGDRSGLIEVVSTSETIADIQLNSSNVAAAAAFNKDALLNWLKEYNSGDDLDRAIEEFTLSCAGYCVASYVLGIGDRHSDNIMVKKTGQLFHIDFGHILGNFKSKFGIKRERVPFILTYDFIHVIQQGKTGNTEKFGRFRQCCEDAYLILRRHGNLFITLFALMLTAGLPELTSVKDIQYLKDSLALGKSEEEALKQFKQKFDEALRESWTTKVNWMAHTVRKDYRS

Cc1nc2c(-c3nnc[nH]3)cc(-c3ccnc(C#N)c3)cc2n1-c1ccnc2c(F)ccc(F)c12
pKa [1]: < 1 | EC50 [2]: 24 nM | EC50 [3]: 31 nM | fraction unbound at 24 h [4]: 0.16 | Vd [5]: 2.5 L/kg | MRT [6]: 7.3 h | clearance [7]: 4.17 mL/min/kg | half-life [8]: 4.1 h | MRT [9]: 5.5 h | Activity [10]: Toxic | Activity [11]: Toxic
